TAAR1 antagonist = human TAAR1 antagonists, primary screen, Fluo-8 calcium fluorescence, CHO RD-HGA16 cells | Trace amine-associated receptor 1 (Homo sapiens), Q96RJ0 | antagonist | inhibition, % at 3 µM | actives 1.5% (n = 360,000);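 active = inhibition above a per-plate cutoff, the mean inhibition of test compounds on that plate plus 3 SD, cut at about 49% in these data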;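 note: 0% = DMSO plus EC80 beta-PEA response and 100% = DMSO alone without agonist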
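Test system: RD-HGA16 CHO cells with stable hTAAR1 and Gα16 / Probe or stimulus: EC80 β-phenethylamine stimulus / Times: seeding 17-24 h prior, 75-min 37 °C, 30-min RT dye loading / Detection: Fluo-8 calcium-sensitive fluorescence / Read-out basis: % inhibition scaled between DMSO and EC80 PEA controls / Repeats: singlicate, one well per test compound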
OX1R antag-1 = antagonists of human orexin 1 receptor (OX1R) | Orexin/Hypocretin receptor type 1 (Homo sapiens), O43613 | OX1R-expressing cells, FRET antagonist read-out | inhibition, % at 6.6 µM | actives 1.8% (n = 330,000) | AID 485270, 2010; in the data active = inhibition mostly above about 38%, no sharp cut-off; inactive = mostly below about 40%;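 note: 0% = agonist challenge alone and 100% = reference antagonist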
Target sequence (O43613 whole entry, looked up): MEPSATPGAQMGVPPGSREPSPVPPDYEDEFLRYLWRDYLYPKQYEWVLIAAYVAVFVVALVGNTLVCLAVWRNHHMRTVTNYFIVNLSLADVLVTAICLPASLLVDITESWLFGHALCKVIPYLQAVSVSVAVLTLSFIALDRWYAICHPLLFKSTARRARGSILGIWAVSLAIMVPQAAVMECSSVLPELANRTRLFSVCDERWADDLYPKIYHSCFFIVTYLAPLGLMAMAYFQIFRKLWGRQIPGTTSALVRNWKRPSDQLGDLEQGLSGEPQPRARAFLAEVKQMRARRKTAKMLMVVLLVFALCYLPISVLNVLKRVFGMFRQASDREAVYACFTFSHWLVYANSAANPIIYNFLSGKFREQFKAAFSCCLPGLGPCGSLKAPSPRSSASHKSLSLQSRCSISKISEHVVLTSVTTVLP
TAAR1 agonist = human TAAR1 agonists, primary screen, Fluo-8 calcium fluorescence, CHO RD-HGA16 cells; vehicle wells 0%, saturating PEA agonist 100%; activation, % at 3 µM; actives 0.99% (n = 360,000); AID 624467, 2012;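 active = activation above the mean activation of all test compounds in the run plus 3 SD, cut at about 38% in these data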
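Signal – calcium-sensitive Fluo-8 signal, excitation 470-495, emission 515-575 nm · System – RD-HGA16 (CHO) cells co-expressing Gα16 and hTAAR1 · Incubation – 17-24 h seeding, 75 min 37 °C dye, 30 min RT · Compound dosing – 3 µM single concentration · Repeats – no replicates (n 1)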
GalR3 antagonist = GalR3 antagonists in HEK293 cells, primary screen, cell-based, fluorescence readout. inhibition, % at 3 µM. HEK293 GalR3-CNG cAMP membrane potential fluorescence; galR3 body fused to GalR1 C-terminus. actives 0.44% (n = 360,000);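 active = inhibition above the screen-wide average plus 3 SD, cut at about 13% in these data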;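 note: forskolin and galanin both at EC90 stimulate the cells; cAMP rise reported by CNG channel membrane potential dye signal; 0% = forskolin plus galanin with DMSO and 100% = forskolin alone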
OX1R antag-2 = OX1R (HCRTR1) antagonists, primary screen, fluorescence, CHO/OX1R cells, Fluo-8 calcium, orexin A; Orexin/Hypocretin receptor type 1 (Homo sapiens), O43613; Fluo-8 calcium fluorescence; inhibition, % at 5 µM; actives 0.43% (n = 330,000); AID 434989, 2010;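 active = inhibition above its plate's threshold, mean inhibition of all tested compounds on the plate plus 3 SD, cut at about 37% in these data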;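 note: 0% = orexin A challenge wells and 100% = SB-334867-A antagonist wells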
CHO parental Ca = ATP-evoked calcium signal inhibitors, parental CHO, primary screen, counter-screen for OX1R antagonist project, cell-based, fluorescence, Fluo-8 calcium dye; parental CHO-K1, ATP-induced calcium, Fluo-8 fluorescence; actives 0.63% (n = 330,000); inhibition, % at 5.6 µM;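 active = inhibition above that plate's mean sample inhibition plus 3 SD, cut at about 26% in these data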;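 note: 0% = ATP-challenged DMSO wells and 100% = DMSO wells without ATP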
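Assay system: untransfected parental CHO cell line. Also added: ATP agonist challenge. Dosing: one dose, 5.6 µM nominal. Measured by: Fluo-8 fluorescence. Read-out: % inhibition. Benchmarks: ATP wells versus no-ATP DMSO wells. Repeats: no replicates.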
An asterisk follows results filed as active. A selection: hits, their analogues and other compounds. The true share with any hit is near 4.2%.

`COc1ccc(CC(=O)Nc2ccc(S(=O)(=O)Nc3ncccn3)cc2)cc1` gave TAAR1 antagonist -2, OX1R antag-1 10, TAAR1 agonist 5, GalR3 antagonist -1, OX1R antag-2 -2 and CHO parental Ca 0.
For O=C(NCCCn1ccnc1)C(=O)NCC(c1ccco1)N1CCN(c2ccc(F)cc2)CC1 (configuration not stated) the results were TAAR1 antagonist -40, OX1R antag-1 11, TAAR1 agonist 3, GalR3 antagonist 13*, OX1R antag-2 -12 and CHO parental Ca -22.
Screening CN(C)c1ccc(-c2nn3c(-c4ccccc4Cl)nnc3s2)cc1 returned TAAR1 antagonist 10, OX1R antag-1 59*, TAAR1 agonist 5, GalR3 antagonist 1, OX1R antag-2 11 and CHO parental Ca 6.
O=S(=O)(Nc1c(O)ccc2ccccc12)c1ccccc1 was read as TAAR1 antagonist -27, OX1R antag-1 64*, TAAR1 agonist 0, GalR3 antagonist -3, OX1R antag-2 6 and CHO parental Ca -27.
`Cc1ccc2cc(-c3noc(C(C)(C)C)n3)c(=O)[nH]c2c1` gave TAAR1 antagonist 4, OX1R antag-1 7, TAAR1 agonist 6, GalR3 antagonist -5, OX1R antag-2 -9 and CHO parental Ca 0.
Screening CCCCC(CC)C(=O)Nc1ccccc1C#N (configuration not stated) returned TAAR1 antagonist -5, OX1R antag-1 -1, TAAR1 agonist 8, GalR3 antagonist -4, OX1R antag-2 -9 and CHO parental Ca -9.
Screening COc1ccc(CC(N)c2csc(Nc3ncccn3)n2)cc1 (configuration not stated) returned TAAR1 antagonist 0, TAAR1 agonist 2 and GalR3 antagonist -5.
For O=C(Nc1ccc(Br)cc1)c1ccc(F)c(S(=O)(=O)NCc2cccs2)c1 the results were TAAR1 antagonist 4, OX1R antag-1 94*, TAAR1 agonist 12, GalR3 antagonist 109*, OX1R antag-2 55* and CHO parental Ca 0.
O=c1oc2ccc(C#CC3(O)CCCCC3)cc2cc1-n1cc(C2(O)CCCCC2)nn1 was read as TAAR1 antagonist 53*, OX1R antag-1 6, TAAR1 agonist 27, GalR3 antagonist -6, OX1R antag-2 3 and CHO parental Ca -7.
For O=C(Nc1ccc(S(=O)(=O)Nc2ccc(Cl)cc2)cc1)C1CCCO1 (configuration not stated) the results were TAAR1 antagonist 5, OX1R antag-1 9, TAAR1 agonist 41*, GalR3 antagonist -6, OX1R antag-2 14 and CHO parental Ca 8.
`Cc1c(C(=O)O)nn(-c2ccccc2)c(=O)c1C#N` gave TAAR1 antagonist 5, OX1R antag-1 60*, TAAR1 agonist 0, OX1R antag-2 -6 and CHO parental Ca -3.
`CC(C)=NNc1nc2c(c(=O)[nH]c(=O)n2C)n1CCCc1ccccc1` gave TAAR1 antagonist -9, OX1R antag-1 6, TAAR1 agonist 2, GalR3 antagonist -8, OX1R antag-2 -33 and CHO parental Ca -30.
O=S(=O)(NCc1ccc(Cl)cc1)c1cnc[nH]1 was read as TAAR1 antagonist 13, OX1R antag-1 13, TAAR1 agonist 4, GalR3 antagonist -3, OX1R antag-2 -7 and CHO parental Ca -2.
For Cn1cc(C(=O)N/N=C/c2cccc([N+](=O)[O-])c2)c2ccccc21 the results were TAAR1 antagonist 10, OX1R antag-1 43*, TAAR1 agonist 1, GalR3 antagonist 5, OX1R antag-2 9 and CHO parental Ca -17.
For O=c1[nH][nH]c(=S)n1C1CCCCC1 the results were OX1R antag-1 7, OX1R antag-2 -3 and CHO parental Ca -8.

Screens from PubChem.
